KLK5 inh: inhibitors of human kallikrein 5 | Q9Y337 | recombinant hK5, fluorogenic AMC substrate cleavage | inhibition, % at 5 µM | hit rate 0.59% among 210,000;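 active = inhibition of 40% or more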
Target sequence (Q9Y337 67-293 limits assumed): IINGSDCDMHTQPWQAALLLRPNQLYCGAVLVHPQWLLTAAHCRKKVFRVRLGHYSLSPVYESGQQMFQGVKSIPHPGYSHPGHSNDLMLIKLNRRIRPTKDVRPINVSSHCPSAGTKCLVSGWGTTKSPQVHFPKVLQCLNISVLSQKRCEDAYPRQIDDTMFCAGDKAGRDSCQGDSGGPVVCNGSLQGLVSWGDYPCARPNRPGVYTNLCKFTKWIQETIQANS
thrombin 1536: blocks human thrombin protease activity | P00734 | alpha-thrombin, Boc-VPR-AMC fluorogenic substrate cleavage | inhibition, % at 5 µM | hit rate 0.26% among 220,000 | AID 1046;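 active = inhibition at or above 40%; inactive = inhibition below 40%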
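Assay system: human alpha-thrombin enzyme. Reagent: Boc-VPR-AMC substrate, 15 µM final. Compound dosing: one concentration per compound, 5 µM, with 0.2% DMSO. Incubation: room-temperature reaction. Technique: AMC fluorescence, 355/460 nm. Measure: % inhibition relative to enzyme controls and enzyme-free blanks.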
FXIIa inh: inhibitors of human coagulation factor XIIa; P00748; purified FXIIa, Boc-QGR-AMC fluorogenic substrate, 2 h; inhibition, % at 5 µM; hit rate 0.3% among 220,000; AID 800; in the data active = inhibition above about 40%
Lipid droplet: hepatic lipid droplet formation modulation; AML12 mouse hepatocytes, oleate lipid droplets, BODIPY imaging; inhibition, % at 6.5 µM; hit rate 0.4% among 240,000; AID 1656;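 active = lipid droplet intensity inhibited by at least 50%, with more than 500 cells counted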
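Assay system: AML12 hepatocytes (mouse) / Also added: 100 µM oleic acid challenge / Times: overnight treatment with compound plus oleate / Detection: high-content imaging of BODIPY-stained droplets and DAPI nuclei / Evaluation: % inhibition of lipid droplet signal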
FXIa inh: factor XIa (human) inhibition; P03951; purified FXIa, Boc-Glu-Ala-Arg-AMC fluorogenic substrate; inhibition, % at 5 µM; hit rate 0.14% among 220,000;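 active = inhibition of at least 40%; inactive = inhibition below 40%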;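 also: fluorescence of freed AMC excited at 355 nm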
Calb biofilm kill: mixture kills Candida albicans biofilm cells; C. albicans biofilm persisters + clotrimazole, fluorescence viability; primary screen in compound mixtures of four per well; inhibition, % at 7.6 µM; hit rate 0.02% among 120,000;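 active = inhibition above 30.3% in the primary screen of four-compound pools, then above 30% when the compound was retested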;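 also: compounds exposed to preformed 24 h biofilms for 48 h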
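Incubation: 24 h biofilm formation, then 48 h compound exposure, 37 °C | Material: C. albicans biofilms | Buffer or medium: RPMI/MOPS medium, pH 7.0 | Measured by: 2-h Alamar Blue fluorescence, 535/590 nm excitation/emission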
Numbers stand for hits; . = inactive; / = no result given. Compounds with a hit are over-represented: about 1.1% of the library has one in this group of screens.

SMILES	KLK5 inh	thrombin 1536	FXIIa inh	Lipid droplet	FXIa inh	Calb biofilm kill
COC(=O)/C(=N\OCc1ccc(C#N)cc1)c1c(C)nn(C)c1C	/	/	/	.	/	/
Cc1ccc(S(=O)(=O)N/N=C\c2cn(-c3ccccc3)nc2-c2ccccc2)cc1	.	.	.	/	.	/
Oc1ccc2ccccc2c1C=NC12CN3CCN(CN(C3)C1)C2	44	.	.	/	.	/
CSCCC(NC(=O)c1cncc(Br)c1)C(=O)O (stereo not drawn)	52	.	.	.	.	/
Cc1cc(C)cc(N2CCCn3c2nc2c3c(=O)n(CC(=O)OCc3ccccc3)c(=O)n2C)c1	.	.	.	/	.	/
COCCCn1cn[nH]c1=S	63	.	.	.	.	.
O=C(O)c1ccc2c(=O)n3cc(C(=O)c4ccccc4O)cc(Cl)c3nc2c1	.	.	.	.	.	.
Cc1cc2ncn(-c3ncccc3[N+](=O)[O-])c2cc1C	/	/	/	.	/	/
O=c1oc(-c2ccco2)nc2ccccc12	44	.	.	/	.	/
COc1ccccc1NC(=O)CSc1nnnn1C1CCCCC1	/	/	/	.	/	/
CC1(C)CN(c2ccccc2)N(C(=O)c2ccc(F)cc2)C1=O	64.3	73.6	.	/	.	/
Cc1nnc2c(-c3ccccc3)nc3ccccc3n12	.	45	.	.	.	/
CCCOc1ccc(OCCNC2CCCC2)cc1	74	.	.	/	.	/
O=C1CC(Nc2ccc(N3CCOCC3)cc2)C(=O)N1c1ccccc1F (stereo not drawn)	.	.	.	.	.	/
N#Cc1c(N)nc2c3c(sc(=N)c2c1N)NC(=O)CC3c1c(F)cccc1Cl (stereo not drawn)	68.2	.	.	/	.	/
CCc1nn(CC(=O)NCCCN(CC)Cc2ccccc2)c(=O)c2cc3sccc3n12	.	.	.	.	.	/
CCOCCCNC(=O)c1cccs1	42.5	.	.	.	.	/
Cc1ccc(-c2nn(-c3ccccc3)cc2/C=N/NS(=O)(=O)c2ccccc2)cc1	.	.	45	/	.	/
CC(=O)c1c(C)[nH]c(C(=O)Nc2cccc(C(F)(F)F)c2)c1C	/	/	/	.	/	/
COc1ccc(C2=NN(C(=O)CCCC(=O)O)C(c3cn(-c4ccccc4)nc3-c3ccccc3)C2)cc1 (stereo not drawn)	.	.	40	.	.	.
COCCn1c(=S)[nH]c2cc(C(=O)N3CC(C)CC(C)C3)ccc2c1=O (stereo not drawn)	/	/	/	.	/	/
O=C1C=C(O)c2c(O)cccc2C1=O	.	55	.	.	.	.
O=c1[nH]c2cc3c(cc2cc1CN(Cc1nnnn1CC1CCCO1)C1CCCCC1)OCO3 (stereo not drawn)	54	.	.	.	.	/
Nc1ccc(-c2cc3ccccc3oc2=O)cc1	/	/	/	.	/	/
CCOc1cc(-c2nccc3cc(OC)c(OC)cc23)cc(OCC)c1OCC	/	/	/	.	/	/
SMILES	KLK5 inh	thrombin 1536	FXIIa inh	Lipid droplet	FXIa inh	Calb biofilm kill
CCOc1ccc(N(C(C)=O)c2nc(C)cc(C)c2C#N)cc1	52	.	.	.	.	.
Cc1ccc(N2CC(C)Cn3c2nc2c3c(=O)n(CC(=O)OCc3ccccc3)c(=O)n2C)cc1C (stereo not drawn)	44	.	.	.	.	/
CC(C)Cc1cc(C(C)(C)C)ccc1OC(=S)N(C)C	/	/	/	.	/	/
CC(C(=O)Nc1cc(Cl)cc(Cl)c1)N1CCCC1 (stereo not drawn)	/	/	/	.	/	/
C/C(=N/NC(=O)c1cnccn1)c1cccs1	.	.	.	.	.	.
O=C(Cc1ccc(Cl)cc1)NNC(=O)c1ccco1	/	/	/	.	/	/
CC(=O)Nc1ccc(NC2=C(Cl)C(=O)c3ccccc3C2=O)cc1	.	.	.	.	.	.
O=C(O)CC(Cc1ccc(Br)cc1)C(=O)O (stereo not drawn)	.	.	61.4	.	.	/
COc1cc(C(=O)N2CCC(O)(c3ccccc3)CC2)cc(OC)c1OC	51	.	.	.	.	/
CSCCC(NC(=O)c1ccc(Br)cc1)C(=O)O (stereo not drawn)	.	.	.	.	.	.
CCOC(=O)CN(c1cccc(C(C)=O)c1)S(C)(=O)=O	44	.	.	.	.	/
Cc1cc(/C=C2\SC(=S)N(C)C2=O)c(C)n1-c1cccc(O)c1	.	.	.	.	65	.
CC(C)NC(=O)CSc1nc(-c2ccccc2)cs1	.	40	.	.	46	.
Cc1c(C)n(CC(O)CN2CCCCCC2)c2ccccc12 (stereo not drawn)	.	.	.	/	.	/
CC(=O)N1CC(C)Oc2ccc(S(=O)(=O)NC(CC(=O)O)c3ccc(C)cc3C)cc21 (stereo not drawn)	/	/	/	.	/	/
O=C(Cn1ccc(C(F)(F)F)n1)N=Nc1c(O)[nH]c2ccc(Br)cc12	/	.	.	.	.	.
O=C(NCCc1ccc(Cl)cc1)C1COc2ccccc2O1 (stereo not drawn)	/	/	/	.	/	/
O=C(Nc1ccc(N2CCN(C(=O)c3ccco3)CC2)c(Cl)c1)c1cc2ccccc2o1	40	.	.	.	.	/
CC/C(C)=N/Nc1nc(-c2cc3cccc(OC)c3oc2=O)cs1	.	.	.	.	.	.
Cc1ccc(CNC(=O)CS(=O)(=O)c2cn(CC(=O)N3CCOCC3)c3ccccc23)cc1	/	/	/	.	/	/
CCCN1C=CC(=CC=C(C#N)C#N)C=C1	67.0	.	.	.	.	.
Nc1c(C(=O)Nc2ccc(Cl)c(Cl)c2)sc2nc(-c3cccnc3)ccc12	48	.	.	.	.	.
CC(C)=CCCC(C)CN1CCC(n2nccc2NC(=O)C2CCCC2)CC1 (stereo not drawn)	/	/	/	.	/	/
CCc1ccc(NC(=O)c2ccc3ncsc3c2)cc1	40	.	.	/	.	/
COc1ccc(C2=CSC3=NCCN23)cc1F	.	.	101	/	.	/
